ChEMBL document CHEMBL2390884, “Design, synthesis and antiproliferative activity studies of novel 1,2,3-triazole-dithiocarbamate-urea hybrids” (Eur J Med Chem, 2013)
Active and inactive are the calls of the source. The calls are words filed in the database; no cut-off is given here.

Experiments:
MGC-803 [1] = assay: Cell cycle arrest in human MGC803 cells assessed as accumulation at S phase at 0.25 uM after 24 hrs by propidium iodide staining-based flow cytometry; format: functional
Summary of the method: (§1)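 Exponentially growing MGC-803 cells (5×10^5) treated at 0, 0.25, 0.5 or 1.0 µmol/L for 12 or 24 h; cells collected, fixed in ice-cold 70% ethanol, treated with buffer containing RNAse A and 0.1% Triton X-100, stained with PI; DNA content analysed by flow cytometry to give percentages of cells in G1, S and G2/M phases.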

MGC-803 [2] = assay: Cell cycle arrest in human MGC803 cells assessed as accumulation at S phase at 0.5 uM after 12 hrs by propidium iodide staining-based flow cytometry; format: functional; summary of the method: as §1
MGC-803 [3] = assay: Cell cycle arrest in human MGC803 cells assessed as accumulation at G0/G1 phase at 0.5 uM after 12 hrs by propidium iodide staining-based flow cytometry; format: functional; summary of the method: as §1
MGC-803 [4] = assay: Cell cycle arrest in human MGC803 cells assessed as accumulation at G2/M phase at 0.25 to 1 uM by propidium iodide staining-based flow cytometry; format: functional; details: TDE = time-dependent effect; summary of the method: as §1
MGC-803 [5] = assay: Cell cycle arrest in human MGC803 cells assessed as reduction in G1 phase accumulation after 12 to 24 hrs by propidium iodide staining-based flow cytometry; format: functional; summary of the method: as §1
MGC-803 [6] = assay: Induction of apoptosis in human MGC803 cells assessed as viable cells at 1 uM after 12 hrs by AnnexinV-FITC/propidium iodide staining-based flow cytometry (reference value: 91.9 %); format: functional; details: MGC-803, 12 h, read-out: Activity
MGC-803 [7] = assay: Cell cycle arrest in human MGC803 cells assessed as accumulation at G2/M phase at 0.5 uM after 24 hrs by propidium iodide staining-based flow cytometry; format: functional; summary of the method: as §1
SMMC-7721 = assay: Cytotoxicity against human SMMC7721 cells after 72 hrs by MTT assay; format: functional, cell-based; details: SMMC-7721, 72 h
HEK293 = assay: Cytotoxicity against human HEK293 cells up to 70 uM after 72 hrs by MTT assay; format: cell-based; details: hek293, 72 h
Summary of the method: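 HEK293 cells seeded at 5×10^3 per well, grown 24 h at 37°C, then medium replaced with compound-containing medium over a concentration range; 72 h exposure; MTT (5 mg/mL stock) added for 4 h at 37°C, formazan dissolved in DMSO, absorbance read at 570 nm. Triplicate per concentration, experiment repeated three times.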

MGC-803 [8] = assay: Cell cycle arrest in human MGC803 cells assessed as accumulation at S phase at 0.5 uM after 24 hrs by propidium iodide staining-based flow cytometry; format: functional; summary of the method: as §1
MGC-803 [9] = assay: Induction of apoptosis in human MGC803 cells assessed as late apoptotic cells at 0.25 uM after 12 hrs by AnnexinV-FITC/propidium iodide staining-based flow cytometry (reference value: 3.0 %); format: functional
MCF7 = assay: Cytotoxicity against human MCF7 cells after 72 hrs by MTT assay; format: functional, cell-based; details: MCF7, 72 h
MGC-803 [10] = assay: Cell cycle arrest in human MGC803 cells assessed as accumulation at G0/G1 phase at 0.5 uM after 24 hrs by propidium iodide staining-based flow cytometry; format: functional; summary of the method: as §1
MGC-803 [11] = assay: Cell cycle arrest in human MGC803 cells assessed as accumulation at S phase at 0.25 uM after 12 hrs by propidium iodide staining-based flow cytometry; format: functional; summary of the method: as §1
MGC-803 [12] = assay: Cytotoxicity against human MGC803 cells after 72 hrs by MTT assay; format: functional, cell-based; details: MGC-803, 72 h
MGC-803 [13] = assay: Cell cycle arrest in human MGC803 cells assessed as reduction in S phase accumulation at 0.25 to 1 uM by propidium iodide staining-based flow cytometry; format: functional; details: TDE = time-dependent effect; summary of the method: as §1
MGC-803 [14] = assay: Induction of apoptosis in human MGC803 cells assessed as late apoptotic cells at 1 uM after 12 hrs by AnnexinV-FITC/propidium iodide staining-based flow cytometry (reference value: 3.0 %); format: functional
MGC-803 [15] = assay: Cell cycle arrest in human MGC803 cells assessed as accumulation at G2/M phase at 0.25 uM after 12 hrs by propidium iodide staining-based flow cytometry; format: functional; summary of the method: as §1
MGC-803 [16] = assay: Induction of apoptosis in human MGC803 cells assessed as necrotic cells at 1 uM after 12 hrs by AnnexinV-FITC/propidium iodide staining-based flow cytometry (reference value: 2.4 %); format: functional
MGC-803 [17] = assay: Induction of apoptosis in human MGC803 cells assessed as necrotic cells at 0.5 uM after 12 hrs by AnnexinV-FITC/propidium iodide staining-based flow cytometry (reference value: 2.4 %); format: functional
MGC-803 [18] = assay: Induction of apoptosis in human MGC803 cells assessed as necrotic cells at 0.25 uM after 12 hrs by AnnexinV-FITC/propidium iodide staining-based flow cytometry (reference value: 2.4 %); format: functional
MGC-803 [19] = assay: Induction of apoptosis in human MGC803 cells assessed as early apoptotic cells at 0.25 uM after 12 hrs by AnnexinV-FITC/propidium iodide staining-based flow cytometry (reference value: 2.8 %); format: functional
MGC-803 [20] = assay: Induction of apoptosis in human MGC803 cells assessed as nuclear shrinkage at 0.25 to 1 uM after 12 hrs by Hoechst 33258 staining-based fluorescence microscopy; format: functional, cell-based
Summary of the method: (§2)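 MGC-803 cells seeded at 8×10^3 cells/well, treated 12 h at 0, 0.25, 0.5 or 1.0 µmol/L; cells collected, fixed, stained 20 min with Hoechst 33258, washed with PBS; nuclear shrinkage, chromatin condensation, intense fluorescence and fragmentation scored by fluorescence microscopy.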

[21] = Cytotoxicity against human EC9706 cells after 72 hrs by MTT assay; format: functional, cell-based; details: EC9706, 72 h
MGC-803 [22] = assay: Cell cycle arrest in human MGC803 cells assessed as accumulation at G0/G1 phase at 1 uM after 24 hrs by propidium iodide staining-based flow cytometry; format: functional; summary of the method: as §1
MGC-803 [23] = assay: Cell cycle arrest in human MGC803 cells assessed as accumulation at G0/G1 phase at 0.25 uM after 24 hrs by propidium iodide staining-based flow cytometry; format: functional; summary of the method: as §1
MGC-803 [24] = assay: Cell cycle arrest in human MGC803 cells assessed as accumulation at G2/M phase at 0.5 uM after 12 hrs by propidium iodide staining-based flow cytometry; format: functional; summary of the method: as §1
MGC-803 [25] = assay: Cell cycle arrest in human MGC803 cells assessed as accumulation at G2/M phase at 1 uM after 24 hrs by propidium iodide staining-based flow cytometry; format: functional; summary of the method: as §1
MGC-803 [26] = assay: Cell cycle arrest in human MGC803 cells assessed as reduction in S phase accumulation after 12 to 24 hrs by propidium iodide staining-based flow cytometry; format: functional; summary of the method: as §1
MGC-803 [27] = assay: Induction of apoptosis in human MGC803 cells assessed as early apoptotic cells at 0.5 uM after 12 hrs by AnnexinV-FITC/propidium iodide staining-based flow cytometry (reference value: 2.8 %); format: functional
MGC-803 [28] = assay: Cell cycle arrest in human MGC803 cells assessed as accumulation at S phase at 1 uM after 12 hrs by propidium iodide staining-based flow cytometry; format: functional; summary of the method: as §1
MGC-803 [29] = assay: Cell cycle arrest in human MGC803 cells assessed as accumulation at G0/G1 phase at 1 uM after 12 hrs by propidium iodide staining-based flow cytometry; format: functional; summary of the method: as §1
MGC-803 [30] = assay: Cell cycle arrest in human MGC803 cells assessed as accumulation at S phase at 1 uM after 24 hrs by propidium iodide staining-based flow cytometry; format: functional; summary of the method: as §1
MGC-803 [31] = assay: Induction of apoptosis in human MGC803 cells assessed as chromatin condensation at 0.25 to 1 uM after 12 hrs by Hoechst 33258 staining-based fluorescence microscopy; format: functional, cell-based; summary of the method: as §2

`CC(C)NC(=O)N1CCN(C(=S)SCc2cn(Cc3ccc(F)cc3)nn2)CC1` showed an Activity (MGC-803 [1]) of 25.21%, an Activity (MGC-803 [2]) of 32.65% and an Activity (MGC-803 [3]) of 22.18%. For the same compound, the Activity (MGC-803 [4]) was “tde”, the Activity (MGC-803 [5]) was “Dose-dependent effect” and the viability at 1 µM (MGC-803 [6]) was 65%. For the same compound, the Activity (MGC-803 [7]) was 69.88%, the IC50 (SMMC-7721) was 5.97 µM and the Activity (HEK293) was “Non-toxic”. For the same compound, the Activity (MGC-803 [8]) was 20.57%, the Activity (MGC-803 [9]) was 2.2% and the IC50 (MCF7) was 1660 nM. It also gave an Activity (MGC-803 [10]) of 4.91%, an Activity (MGC-803 [11]) of 40.91% and an IC50 (MGC-803 [12]) of 760 nM. For the same compound, the Activity (MGC-803 [13]) was “tde”, the Activity (MGC-803 [14]) was 2.4% and the Activity (MGC-803 [15]) was 20.84%. The Activity (MGC-803 [16]) was 1.2%, the Activity (MGC-803 [17]) was 0.8% and the Activity (MGC-803 [18]) was 0.5%. For the same compound, the Activity (MGC-803 [19]) was 9.2%, the Activity (MGC-803 [20]) was “Active” and the IC50 [21] was 12.2 µM. For the same compound, the Activity (MGC-803 [22]) was 2.32%, the Activity (MGC-803 [23]) was 13.78% and the Activity (MGC-803 [24]) was 46.86%. The Activity (MGC-803 [25]) was 79.02%, the Activity (MGC-803 [26]) was “Dose-dependent effect” and the Activity (MGC-803 [27]) was 17.2%. For the same compound, the Activity (MGC-803 [28]) was 12.65%, the Activity (MGC-803 [29]) was 3.62% and the Activity (MGC-803 [30]) was 15.91%. For the same compound, the Activity (MGC-803 [31]) was “Active”.
